Published values collected from several papers.
Each line is one published result; the experiments were not run side by side.
Effect on: cell growth or viability

| SMILES | cell line | test | setting | quantity | result |
| --- | --- | --- | --- | --- | --- |
| COc1cc(OC)c2c(=O)cc(-c3ccc(N(C)C)cc3)oc2c1-c1c(OC)cc(OC)c2c(=O)cc(-c3ccc(N(C)C)cc3)oc12 | HS27 | MTT | 24 h | CC50 | > 200 µM |
| CC(=O)OC[C@@]1(C)[C@H]2CC[C@@H]3CN(C(C)C)[C@@H](C4=CCOC4=O)C[C@H]3[C@]2(C)CC[C@H]1OC(C)=O | MRC5 | ATP luminescence | 25 µM, 72 h | cell death | -2.1% |
| CC(C)(C)CC(C)(C)Nc1c(-c2cccnc2)nc2ncccn12 | MDA-MB-231 | MTT | 25 µM, 48 h | viability | 85.2% |
| CC1(C)OC[C@@]2(C)[C@H]3CC[C@@H]4CN(Cc5ccc(C(F)(F)F)cc5)[C@@H](C5=CCOC5=O)C[C@H]4[C@]3(C)CC[C@H]2O1 | MRC5 | ATP luminescence | 25 µM, 72 h | cell death | 7.1% |
| COc1ccc(S(=O)(=O)ON=C2C=C(C)C(=O)C(C)=C2)cc1 | MDA-MB-231 | – | – | CC50 | 1.03 µM |
| CCCCN1C[C@H]2CC[C@@H]3[C@]4(C)COC(C)(C)O[C@@H]4CC[C@@]3(C)[C@@H]2C[C@@H]1C1=CCOC1=O | MRC5 | ATP luminescence | 25 µM, 72 h | cell death | 33.7% |
| COc1ccc(COc2ccc(NC(=O)NC[C@H]3O[C@H](n4cc(C)c(=O)[nH]c4=O)C[C@@H]3O)cc2)cc1 | MRC5 | – | – | CC50 | > 50 µM |
| CC(C)(C)CC(C)(C)Nc1c(-c2ccccc2)nc2ncccn12 | MDA-MB-231 | MTT | 25 µM, 48 h | viability | 58.2% |
| COc1cc(OC)c2c(=O)cc(-c3ccc(Br)cc3)oc2c1 | HS27 | MTT | 24 h | CC50 | > 200 µM |
| COc1ccc(-c2nc3ncccn3c2NC(C)(C)CC(C)(C)C)cc1O | MDA-MB-231 | MTT | 25 µM, 48 h | viability | 67.3% |
| COc1cc(C)cc2oc(-c3ccccc3)cc(=O)c12 | HS27 | MTT | 24 h | CC50 | > 200 µM |
| CC1(C)OC[C@@]2(C)[C@H]3CC[C@@H]4CN(Cc5cccs5)[C@@H](C5=CCOC5=O)C[C@H]4[C@]3(C)CC[C@H]2O1 | MRC5 | ATP luminescence | 25 µM, 72 h | cell death | -0.9% |
